Screening data: PubChem, several laboratories
NSD2 HMT inh – NSD2 histone methyltransferase inhibitors, primary screen, biochemical, AlphaScreen, single concentration, set 2; NSD2 peptide methylation, 120 min; inhibition, % at 12.5 µM; hit rate 0.54% among 310,000; in the data active means inhibition above about 50%
UHRF1 binding – UHRF1 methylated DNA binding inhibitors, primary screen, counter-screen for MBD2 inhibitor project, biochemical, TR-FRET, human UHRF1, single concentration; hit rate 0.75% among 370,000; UHRF1 binding to methylated oligo; inhibition, % at 4.4 µM; E3 ubiquitin-protein ligase UHRF1 (Homo sapiens), Q96T88; in the data active means inhibition above about 21%;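 further: UHRF1 SRA domain binding a hemimethylated CpG hairpin DNA probe; 0% = median of test compound wells and 100% = reference inhibitor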
Target sequence (Q96T88 whole entry, looked up, the tested form may be a part): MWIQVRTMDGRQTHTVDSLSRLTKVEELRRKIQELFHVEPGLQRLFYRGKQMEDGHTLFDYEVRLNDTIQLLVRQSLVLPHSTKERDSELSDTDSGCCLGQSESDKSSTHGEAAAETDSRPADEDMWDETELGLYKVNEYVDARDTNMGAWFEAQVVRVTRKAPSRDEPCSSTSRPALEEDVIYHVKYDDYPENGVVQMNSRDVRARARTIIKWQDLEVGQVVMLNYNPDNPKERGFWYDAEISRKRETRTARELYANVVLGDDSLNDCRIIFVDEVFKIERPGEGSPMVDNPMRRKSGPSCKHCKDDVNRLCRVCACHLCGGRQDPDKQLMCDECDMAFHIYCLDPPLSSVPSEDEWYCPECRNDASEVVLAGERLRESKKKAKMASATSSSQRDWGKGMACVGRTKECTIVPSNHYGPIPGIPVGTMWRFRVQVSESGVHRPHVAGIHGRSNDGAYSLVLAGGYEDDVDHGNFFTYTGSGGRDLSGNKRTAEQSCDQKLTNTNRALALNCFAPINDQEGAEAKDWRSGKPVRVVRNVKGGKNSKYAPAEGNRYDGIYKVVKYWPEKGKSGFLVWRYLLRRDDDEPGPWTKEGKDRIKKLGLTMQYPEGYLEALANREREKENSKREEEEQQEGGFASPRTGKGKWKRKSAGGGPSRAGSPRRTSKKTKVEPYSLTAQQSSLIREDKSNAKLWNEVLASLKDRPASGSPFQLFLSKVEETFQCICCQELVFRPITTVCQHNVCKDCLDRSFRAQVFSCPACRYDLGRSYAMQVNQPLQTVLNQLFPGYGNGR
TDP2 inh – human TDP2 enzyme inhibitors, primary screen, biochemical, epi absorbance, recombinant enzyme | inhibition, % at 12.8 µM | hit rate 0.34% among 370,000 | Tyrosyl-DNA phosphodiesterase 2 (Homo sapiens), O95551 | T5PNP hydrolysis, p-nitrophenol absorbance 415 nm;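 active means inhibition above the mean of all tested compounds plus 3 SD, set per campaign, cut at about 25% in these data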;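 further: 0% = DMSO with enzyme and 100% = buffer with substrate but no TDP2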
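Material: recombinant human TDP2; quantity: TDP2 enzyme at 120 nM final; medium: Tris-HCl pH 7.5 with MgCl2; compound: single concentration, 12.8 µM nominal, with 1% DMSO; incubation: 2 h enzyme incubation at 37 °C; signal: epi absorbance; measure: percent inhibition; benchmarks: high control without enzyme, low control DMSO plus TDP2; repeats: singlicate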
Casp6 inh – human caspase-6 inhibitors, primary screen, biochemical, VEID-R110 fluorescence, single point, set 2; P55212; purified caspase-6, Z-VEID-R110 cleavage fluorescence; inhibition, % at 12.5 µM; hit rate 0.53% among 350,000;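 active means mean inhibition across replicates at least about 35%, with every replicate also reaching that limit, limit read from the data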;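 further: 0% = median of neutral control wells and 100% = no fluorescence left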
LEDGF integ inh – blockers of LEDGF/p75-dependent integrase strand transfer – biochemical, TR-FRET, high throughput, primary screen; HIV-1 integrase (with human LEDGF/p75); TR-FRET IN-LEDGF/p75 DNA integration, Eu/Cy5; inhibition, % at 3.7 µM; hit rate 0.64% among 370,000;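 active means inhibition above the screen-wide mean plus 3 SD, cut at about 13% in these data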;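 further: signal is the Cy5 over europium emission ratio at 671 and 618 nm; 0% = plate median of compound wells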
MBD2 inh – inhibitors of MBD2 binding to methylated DNA, primary screen, biochemical, TR-FRET, DNA-binding domain, human. Methyl-CpG-binding domain protein 2 (Homo sapiens), Q9UBB5. MBD2 binding to methylated oligonucleotide. inhibition, % at 4.4 µM. hit rate 0.31% among 370,000. AID 686964, 2013; in the data active means inhibition above about 13%
UHRF1 DNA bind – UHRF1 methylated DNA binding inhibitors, counter-screen for MBD2 inhibitor project, biochemical, TR-FRET, human UHRF1 | shares compounds with MBD2 inh | UHRF1 binding to methylated oligonucleotide | inhibition, % at 4.4 µM | hit rate 25% among 1,000; in the data active means inhibition above about 21%;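 further: UHRF1 SRA domain binding a labeled hemimethylated CpG hairpin DNA; 0% = vehicle only and 100% = reference inhibitor with vehicle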
MBD2 confirm – inhibitors of MBD2 binding to methylated DNA, confirmation, biochemical, TR-FRET, DNA-binding domain, human. hit rate 26% among 1,000. AID 720531, 2013. TR-FRET MBD2-DBD binding to methylated oligonucleotide. shares compounds with MBD2 inh. inhibition, % at 4.4 µM
TDP2 inh conf – human TDP2 enzyme inhibitors, retest, confirmation, biochemical, epi absorbance, recombinant enzyme; absorbance read-out; inhibition, % at 12.8 µM; AID 743263, 2014; hit rate 22% among 1,100; shares compounds with TDP2 inh; in the data active means inhibition above about 25%;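 further: 0% = vehicle with enzyme and 100% = no enzyme buffer only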
IN multimer act – HIV-1 IN multimer formation enhancers, counter-screen for LEDGF/p75 integration inhibitor project, biochemical, TR-FRET | AID 1053131, 2014 | hit rate 17% among 2,000 | shares compounds with LEDGF integ inh | TR-FRET HIV-1 integrase multimerization | activation, % at 7.7 µM; in the data active means activation above about 8.9%
TR-FRET interf – TR-FRET optical interference artefacts, confirmation, artefact control for LEDGF/p75-dependent integration inhibitor project, biochemical, HIV-1 IN multimerization; 2,000 tested, under 10 active; shares compounds with LEDGF integ inh; inhibition, % at 7.7 µM; TR-FRET optical interference counterscreen;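 active means inhibition above the mean over all tested compounds plus 3 SD, which no compound reached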;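 further: 0% = integrase with antibodies and DMSO and 100% = antibodies without integrase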
LEDGF integ conf – inhibitors of HIV-1 IN-LEDGF/p75 DNA integration, confirmation, biochemical, TR-FRET; shares compounds with LEDGF integ inh; TR-FRET LEDGF/p75-dependent HIV-1 integration; inhibition, % at 3.7 µM; hit rate 36% among 2,000; AID 1053136, 2014
The depositor's hits bear a star. Only some compounds are listed: those with a hit (about 1.8% of all), similar ones and a draw of the others. Unless noted, no stated cut-off is given here; in the data, active means inhibition above about 14%; inactive means the rest.

Screening O=C(O)c1cccc(-c2ccc(/C=c3/sc4nc5ccccc5n4c3=O)o2)c1 returned NSD2 HMT inh 31, UHRF1 binding 81*, TDP2 inh 9, Casp6 inh 37*, LEDGF integ inh 46*, MBD2 inh 34*, UHRF1 DNA bind 54*, MBD2 confirm 19*, IN multimer act 11*, TR-FRET interf -54 and LEDGF integ conf 20*.
O=C(NN1C(=O)/C(=C/C=C/c2ccco2)SC1=S)c1ccncc1 was read as UHRF1 binding 97*, TDP2 inh 19, Casp6 inh 76*, LEDGF integ inh 83*, MBD2 inh 74*, UHRF1 DNA bind 90*, MBD2 confirm 63*, IN multimer act 47*, TR-FRET interf -165 and LEDGF integ conf 83*.
Screening COc1ccccc1/C=C1/C(=O)N(c2ccccc2)N=C1C returned NSD2 HMT inh 5, UHRF1 binding 16, TDP2 inh 80*, Casp6 inh 6, LEDGF integ inh 52*, MBD2 inh 18*, UHRF1 DNA bind 6, MBD2 confirm -1, TDP2 inh conf 14, IN multimer act 2, TR-FRET interf -10 and LEDGF integ conf 5.
For COc1ccc(CNC(=O)C[C@H]2C=C[C@H](NC(=O)Nc3ccc4c(c3)OCO4)[C@H](CO)O2)cc1 the results were Casp6 inh 0.
Screening Cc1ccc(/C=C2/C(=O)c3ccc(C(=O)O)cc3C2=O)o1 returned UHRF1 binding 78*, TDP2 inh 26*, Casp6 inh 30, LEDGF integ inh 69*, MBD2 inh 22*, UHRF1 DNA bind 40*, MBD2 confirm 2, TDP2 inh conf 25*, IN multimer act 25*, TR-FRET interf -88 and LEDGF integ conf 58*.
Screening Cc1onc(NC(=O)NC(=O)c2c(Cl)cccc2Cl)c1Br returned NSD2 HMT inh 10, UHRF1 binding 2, TDP2 inh -8, Casp6 inh -1, LEDGF integ inh -5 and MBD2 inh 7.
Screening CC1CCCN(C2=C(NS(=O)(=O)c3ccc(Cl)cc3)C(=O)c3ccccc3C2=O)C1 (stereo not drawn) returned NSD2 HMT inh 47, UHRF1 binding -3, TDP2 inh -1, LEDGF integ inh -3 and MBD2 inh -6.
`CO[C@@H]1CN(C)C(=O)c2cc(NC(=O)Nc3ccccc3Cl)ccc2OC[C@H](C)NC[C@@H]1C` gave Casp6 inh -3.
For O=C(C[C@H]1CC[C@@H]2[C@H](COC[C@@H](O)CN2Cc2cccc(C(F)(F)F)c2)O1)NCc1ccncc1 the results were Casp6 inh -1.
O=S(=O)(c1ccc2nc(-c3ccco3)c(-c3ccco3)nc2c1)N1CCOCC1 was read as NSD2 HMT inh 17, UHRF1 binding 30*, TDP2 inh 17, LEDGF integ inh 67*, MBD2 inh 14*, UHRF1 DNA bind 17, MBD2 confirm -2, IN multimer act 1, TR-FRET interf -5 and LEDGF integ conf 45*.
O=S(=O)(c1cc(O)ccc1O)c1cccc2c(S(=O)(=O)c3cc(O)ccc3O)cccc12 was read as UHRF1 binding 33*, TDP2 inh 3, LEDGF integ inh 16*, MBD2 inh 20*, UHRF1 DNA bind 37*, MBD2 confirm 17*, IN multimer act 22*, TR-FRET interf -109 and LEDGF integ conf 41*.
For Cc1ccc(S(=O)(=O)Oc2ccccc2[N+](=O)[O-])cc1 the results were NSD2 HMT inh 2, UHRF1 binding -1, TDP2 inh -2, Casp6 inh -2, LEDGF integ inh 35*, MBD2 inh 14*, UHRF1 DNA bind 2, MBD2 confirm 2, IN multimer act -2, TR-FRET interf 9 and LEDGF integ conf -5.
`N#Cc1c(SCC(=O)Nc2nccs2)sc2c(O)cc(=O)[nH]c12` gave NSD2 HMT inh 32, UHRF1 binding 77*, TDP2 inh 14, Casp6 inh 82*, LEDGF integ inh 18*, MBD2 inh 35*, UHRF1 DNA bind 27*, MBD2 confirm 15*, IN multimer act 44*, TR-FRET interf -156 and LEDGF integ conf 34*.
CCCc1cc(Nc2cccc(OCC)c2)n2ncnc2n1 was read as NSD2 HMT inh 0, UHRF1 binding -2, TDP2 inh 4, LEDGF integ inh 0 and MBD2 inh 4.
